Source: PubChem BioAssay (several laboratories)
Most compounds without a hit are left out; they make up all but 1.8% or so of the library.
zVAD death inh: L929 zVAD cell death inhibition; 0.38% of 220,000 active; viability rescue, % at 10 µM; L929 zVAD necroptosis rescue, ATP luminescence, 24 h; with zVAD 60 µM;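 active means activation, scaled between plate controls, above about 75%, limit read from the data; inactive means activation under that limit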;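 further: 0% = zVAD with DMSO and 100% = DMSO alone without zVAD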
HSV augment: HSV replication enhancement; maximum fold increase; HSV replication augmentation in cells, fold increase; 0.005% of 220,000 active; in the data active means maximum fold increase above about 1.5; tested in PC3 cells
TNF necrop inh: inhibitors of TNF-alpha induced necroptosis in Jurkat FADD-/- cells; Jurkat FADD-/- TNF necroptosis rescue, ATP luminescence, 24 h; 0 = TNF only, 100 = no-TNF cells; 0.068% of 220,000 active; activation (protection from cell death), % at 10 µM;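 active means activation, meaning protection from cell death, of at least 50% relative to plate controls; inactive means activation below 50%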;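 further: necroptosis triggered by 40 ng/mL TNF-alpha added together with compound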
Furin inh: human furin inhibition; P09958; purified furin, fluorogenic substrate cleavage; inhibition, % at 20 µM or 30 µM; 0.061% of 220,000 active; AID 463115; in the data active means inhibition above about 25%
Target sequence (P09958 108-714 limits assumed): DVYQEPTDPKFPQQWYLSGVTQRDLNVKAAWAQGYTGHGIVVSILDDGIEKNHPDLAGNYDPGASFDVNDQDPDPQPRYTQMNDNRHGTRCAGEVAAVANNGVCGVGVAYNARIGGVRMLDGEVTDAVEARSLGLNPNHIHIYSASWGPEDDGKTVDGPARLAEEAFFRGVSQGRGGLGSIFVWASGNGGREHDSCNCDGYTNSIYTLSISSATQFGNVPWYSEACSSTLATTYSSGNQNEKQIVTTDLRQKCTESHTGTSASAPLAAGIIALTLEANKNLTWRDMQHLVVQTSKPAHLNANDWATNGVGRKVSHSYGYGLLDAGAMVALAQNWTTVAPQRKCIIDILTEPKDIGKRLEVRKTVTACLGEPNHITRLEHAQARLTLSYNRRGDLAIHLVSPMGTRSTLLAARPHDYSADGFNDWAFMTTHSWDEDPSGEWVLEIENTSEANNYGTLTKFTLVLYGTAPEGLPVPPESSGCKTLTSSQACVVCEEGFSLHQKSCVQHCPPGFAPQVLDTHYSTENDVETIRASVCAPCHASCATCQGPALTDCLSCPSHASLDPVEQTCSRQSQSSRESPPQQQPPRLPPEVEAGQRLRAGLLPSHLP
Autophagy mod: autophagy modulation, high-content screen | MEF GFP-LC3 puncta imaging; test concentration mostly 10 µM | 0.98% of 190,000 active | calls only at 10 µM (by protocol);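 active means percentage of spot-positive cells more than 3 SD above its plate mean, without a fluorescence outlier flag or 80% toxicity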;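 further: spot-positive cell cutoff set from DMSO-treated cells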
Dynein cargo inh: blocks dynein driven cargo transport along microtubules; 3617.4 mouse cells, GR-EGFP nuclear translocation imaging; test concentration mostly 20 µM; stimulated with dexamethasone, 1 µM; active compounds read low; z-score, hits read low; 0.47% of 220,000 active;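 active means plate z-score of nuclear minus cytoplasmic receptor signal below a set negative limit, without overly bright fluorescence or cell loss, cut at about -3.5 in these data, passing the limit was not always enough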;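 further: z-score of nuclear minus cytoplasmic ring GR-EGFP intensity difference per well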
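Schedule: 48 h induction, then 1 h compound, then 30 min agonist, 37 °C. Buffer or medium: tetracycline-free induction medium containing charcoal-stripped FBS. Reagent: 1.0 µM final dexamethasone stimulus. Evaluation: nuclear versus cytoplasmic GR-EGFP signal, averaged per well. Signal: high-content fluorescence imaging after fixation.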
zVAD necrop conf: confirmed blocker of zVAD induced death in L929 cells; shares compounds with zVAD death inh; L929 zVAD-induced necroptosis rescue, ATP luminescence, 24 h; activation (protection from necroptosis), % at 10 µM; 16% of 760 active; AID 463117;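 active means mean protection from necroptosis of at least 50% over duplicate tests; inactive means mean protection below 50%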;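 further: 0% = cells with zVAD alone and 100% = vehicle cells without zVAD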
An asterisk follows results filed as active; i = inactive; x = no result shown.

SMILES	zVAD death inh	HSV augment	TNF necrop inh	Furin inh	Autophagy mod	Dynein cargo inh	zVAD necrop conf
Cc1[nH]c2ccccc2c1/C=N/Nc1ccccn1	78.6*	i	35.2	-13.4	i	-1.61	84.8*
O=C(CSc1nnc(-c2ccncc2)o1)N1CCCCCC1	76.0*	i	0.0	-23.6	i	0.193	0.4
COc1ccc(C(=O)Nc2nccs2)cc1OC	80.1*	x	29.7	-17.1	i	-0.975	46.2
CC(=O)Nc1cccc(-c2csc(Nc3ncccn3)n2)c1	79.8*	i	6.1	-20.2	i	0.354	4.6
CCC(CC)C(=O)Nc1cccc(C(=O)Nc2nccs2)c1	66.9	i	3.3	-28.9	i	-0.249	x
CC1=CC(=O)C(C(C)C)=C/C1=N/OC(=O)c1cccc([N+](=O)[O-])c1	13.6	i	1.5	-24.7	i	-0.764	x
NS(=O)(=O)c1ccc(Oc2ccc(S(N)(=O)=O)cc2)cc1	-0.9	i	-0.3	-4.3	i	1.3	x
O=C(c1ccco1)N1CCN(C(=O)c2ccc(COc3ccc4c(c3)CCC4)o2)CC1	83.1*	i	-0.9	-20.5	i	-0.552	33.8
CCC(NC(=O)CCl)c1ccc(C)cc1 (stereo not given)	76.6*	i	18.6	-20.4	i	-0.0132	1.5
COc1cc(NC(=O)c2cccnc2Sc2ccc(Cl)cc2)cc(OC)c1OC	76.9*	i	3.5	-8.3	i	-0.466	41.7
COC(=O)c1ccc(NC(=O)CSC2=NCCN2)cc1	91.7*	i	-7.7	-17.3	i	-0.757	11.9
CC(/C=C/C(=O)c1ccc(C)cc1)=C\c1ccccc1	0.1	x	-1.9	-15.6	i	-0.715	x
O=C(c1ccccc1)N1CCN(S(=O)(=O)c2cccc(NS(=O)(=O)c3ccccc3)c2)CC1	0.7	i	1.1	-13.8	i	1.37	x
O=C(Nc1ccc2c(c1)ncn2C1CCCCC1)c1ccco1	82.1*	i	0.8	-18.3	i	-0.689	3.2
COc1ccc(N/N=C(/C(N)=O)C2=NC(C)(C)Cc3ccccc32)cc1	75.6*	i	1.8	-3.6	i	-0.902	39.4
Oc1ccc(-c2csc(Nc3ncccn3)n2)c(O)c1	81.3*	i	9.4	-12.9	i	-0.361	48.1
CCCn1nc([N+](=O)[O-])c(C(C#N)c2nc3ccccc3o2)c(Cl)c1=O (stereo not given)	-0.4	i	-1.7	-5.5	i	0.0585	x
COc1ccc2cc(C(=O)NCc3ccccc3)c(=Nc3ccc(C(=O)O)cc3)oc2c1	75.6*	i	1.9	-20.2	i	-0.31	0.8
COc1ccc(C2=NOC(C(=O)NCc3ccc(F)cc3)C2)cc1OC (stereo not given)	0.0	x	-10.8	24.2	i	0.377	x
CC[C@@H](C)[C@H](NC(=O)OC(C)(C)C)c1nnc(S(=O)(=O)Cc2cc(C)ccc2C)o1	7.0	i	-18.2	-20.4	i	-2.5	x
C/C(=N\NC(=O)c1ccc(NS(=O)(=O)c2cccs2)cc1)c1ccc(C(C)(C)C)cc1	82.4*	i	7.5	-5.7	i	0.173	5.8
O=c1[nH][nH]cc1C=Nc1ccccc1O	75.2*	i	8.3	-10.2	i	-0.186	12.5
COC(=O)/C=C1/S/C(=N/N=C/c2ccc(N(C)C)cc2)NC1=O	1.3	i	1.3	0.2	i	-0.0597	x
CC(C)(C)c1ccc(-c2nc(C#N)c(NCc3cccnc3)o2)cc1	78.3*	i	2.0	-11.3	i	-0.674	10.1
CC(=O)c1c(C)[nH]c(C(=O)Nc2ccc(Cl)c(S(=O)(=O)N(C)C)c2)c1C	65.6	i	-1.8	-10.9	i	-0.0526	x
SMILES	zVAD death inh	HSV augment	TNF necrop inh	Furin inh	Autophagy mod	Dynein cargo inh	zVAD necrop conf
S=c1[nH]nc(COc2ccccc2)n1/N=C/c1ccco1	0.3	i	-0.7	-6.5	i	-0.166	x
CS(=O)(=O)c1ccc2nc(NC(=O)Cc3ccccc3)sc2c1	76.1*	x	8.0	-6.8	i	0.737	21.8
O=C(OCc1nnc(-c2ccccc2)o1)c1ccccc1	4.0	i	0.6	-21.0	i	-0.649	x
COc1ccc2nc(NC(C)=O)sc2c1	63.7	i	-0.6	7.8	i	-0.718	x
c1ccc(-n2cnc3cc(NCc4ccncc4)ccc32)cc1	83.2*	i	0.6	-33.4	i	-0.499	57.8*
CCCNC(=O)c1c(N)n(-c2cccc(OC)c2)c2nc3ccccc3nc12	77.4*	i	-4.7	-37.4	i	-0.521	12.4
c1ccc2c(c1)nc(N1CCOCC1)c1c3ccccc3[nH]c21	81.9*	i	1.4	-23.5	i	0.184	3.9
CCOc1ccc(NC(=O)NC23CC4CC(CC(C4)C2)C3)cc1	87.8*	i	2.6	-8.4	i	0.777	47.1
CCOC(=O)c1[nH]c(C(=O)O)c(OC(=O)CC)c1C	1.3	i	0.9	-26.5	x	0.795	x
Cc1ccc2[nH]c3c(c2c1)CCc1cn[nH]c1-3	88.8*	x	92.0*	-4.5	i	2.55	80.0*
Cc1[nH]n(-c2ccccc2)c(=S)c1C=Nc1ccc([N+](=O)[O-])cc1	-0.2	i	2.1	-13.2	i	-0.956	x
O=C(Nc1ccc(NC(=O)c2ccccc2O)cc1)Nc1ccc(F)cc1F	78.0*	i	9.8	-27.2	x	-1.44	33.3
CCCN(Cc1ccccc1)C(=S)NC(=O)c1ccccc1[N+](=O)[O-]	0.0	i	-0.2	-17.4	i	0.157	x
CC(C)CC(CO)N1CCN(C(=O)c2ccc(Cl)c(Cl)c2)CCC1=O (stereo not given)	x	i	x	x	x	x	x
CCOc1cc(/C=C(\C#N)c2[nH]nc(N)c2C#N)ccc1O	81.4*	i	2.1	-17.8	i	0.11	39.3
COC(=O)Cn1c(=N)n(CCN2CCCCC2)c2ccccc21	0.1	i	0.7	-2.3	i	-0.734	x
CC(=O)N(C)c1ccc(NC(=O)Nc2ccc(C)c(C)c2)cc1	76.8*	i	-1.7	-31.5	i	-1.02	39.4
Cc1nc(NS(=O)(=O)c2ccc(Cl)s2)c2c3c(sc2n1)CCCC3	0.9	i	2.1	-18.5	x	0.451	x
CNCc1sccc1C	0.4	i	0.9	-16.7	i	0.499	x
Nc1ncnc(N2CCc3ccccc32)c1[N+](=O)[O-]	0.8	i	-3.7	-21.3	i	0.22	x
Cc1[nH][nH]c(=O)c1C(c1c(C)[nH][nH]c1=O)c1cn(Cc2ccccc2Cl)c2ccccc12	0.2	i	-7.6	-10.7	i	0.106	x
CCn1c(/C=C/N(C(C)=O)c2ccccc2)[n+](CC)c2ccc(Cl)cc21	-0.3	i	0.4	-6.7	i	-0.0514	x
